The test system of series [1] is HT-29. Nature of the series: Cytotoxicity against human HT-29 cells. The class given is functional, cell-based. A digest of the protocol:
(§1)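 Cell lines grown to log phase in RPMI-1640 with 10% FBS, penicillin and streptomycin. About 10^5 cells/mL were plated and pre-incubated 24 h at 37 °C in 5% CO2. Compounds were given in DMSO, final ≤2% (v/v). MTT read-out was OD at 490 nm. Triplicate wells per concentration, each assay run ≥3 times. IC50 is 50% OD reduction versus untreated cells, calculated by the Logit method. Cisplatin was the reference.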

Series [2] has as its system HepG2. Nature of the series: Cytotoxicity against human HepG2 cells. It counts as functional, cell-based. A digest of the protocol: as §1
The subject of series [3] is MCF7. Nature of the series: Cytotoxicity against human MCF7 cells. The class given is functional, cell-based. A digest of the protocol:
as §1

Series [4] concerns Mus musculus. As to the kind of experiment: Neurotoxicity in Kunming mouse assessed as jumping behavior at 5 to 500 mg/kg, ip observed continuously for first 2 hrs, intermittently for next 24 hrs and occasionally thereafter for 14 days. The class given is toxicity, organism-based. The following applies: in vivo. The essentials: (§2)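 SPF KM mice, 6-8 weeks, 19-22 g, fasted overnight with water available. Single i.p. dose, 5.0 to 500 mg kg-1 in 0.5% CMC-Na, 10 mice per group (5 male, 5 female). Observed for behaviour, neurotoxic signs and deaths, then killed on day 14 and heart, liver and kidneys inspected macroscopically. LD50 derived graphically.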

Series [5] relates to Mus musculus. Nature of the series: Hepatotoxicity in Kunming mouse at 5 to 500 mg/kg, ip after 14 days by macroscopic method. It counts as toxicity, organism-based. Particulars: in vivo, 336 h.
Series [6] relates to HT-29. As to the kind of experiment: Cytotoxicity against human HT-29 cells assessed as cell growth inhibition after 24 hrs by MTT assay. It counts as functional, cell-based. The following applies: HT-29, 24 h. The essentials: as §1
On the technique in general: Tetrazolium assays rely on reduction of a dye to a coloured formazan, in cell work by metabolically active cells.

In the next series the test system is Sarcoma-180. Nature of the series: Antitumor activity against mouse Sarcoma 180 cells implanted in mouse assessed as tumor growth inhibition at 1.6 mg/kg, ip administered once per day for 7 consecutive days starting from 24 hrs post tumor inoculation and measured on day 21 post tumor inoculation relative to control. The class given is functional. The following applies: Sarcoma-180, ip, read-out: TGI. The essentials:
(§3)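 Tumor cells were harvested from 7-day donor tumors, and 2×10^6 viable cells/mouse were injected s.c. in the armpit. Groups of 10 female mice received i.p. compound daily for 7 days, starting 24 h after inoculation. Controls were vehicle (negative) and CTX 30 mg/kg (positive). Body weight was recorded every 3 days. On day 21 tumors were excised and weighed, and inhibition was calculated as (C−T)/C×100 from mean tumor weights.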

Series [7] in a line: Cytotoxicity against human BGC cells assessed as cell growth inhibition after 24 hrs by MTT assay. The class given is functional, cell-based. The essentials:
as §1

Series [8] relates to Mus musculus. As to the kind of experiment: Neurotoxicity in Kunming mouse assessed as tremble at 5 to 500 mg/kg, ip observed continuously for first 2 hrs, intermittently for next 24 hrs and occasionally thereafter for 14 days. It counts as toxicity, organism-based. Particulars: in vivo. A digest of the protocol:
as §2

In a further series the test system is 769-P. Nature of the series: Cytotoxicity against human 769-P cells assessed as cell growth inhibition after 24 hrs by MTT assay. The class given is functional, cell-based. The essentials:
as §1

Series [9] concerns HepG2. As to the kind of experiment: Cytotoxicity against human HepG2 cells assessed as cell growth inhibition after 24 hrs by MTT assay. It counts as functional, cell-based. The following applies: HepG2, 24 h. The essentials:
as §1

Series [10] concerns Mus musculus. As to the kind of experiment: Acute toxicity in ip dosed Kunming mouse assessed as death at higher dose up to 4 to 8 hrs. It counts as organism-based. Particulars: in vivo. The essentials:
as §2

The next series relates to A-375. Nature of the series: Cytotoxicity against human A375 cells assessed as cell growth inhibition after 24 hrs by MTT assay. The class given is functional, cell-based. The following applies: A-375, 24 h. The essentials:
as §1

The subject of series [11] is Mus musculus. Nature of the series: Neurotoxicity in Kunming mouse assessed as twitch at 5 to 500 mg/kg, ip observed continuously for first 2 hrs, intermittently for next 24 hrs and occasionally thereafter for 14 days. It counts as toxicity, organism-based. The following applies: in vivo. A digest of the protocol: as §2
For the next series, the system named is ECa-109 cell line. As to the kind of experiment: Cytotoxicity against human ECA109 cells assessed as cell growth inhibition after 24 hrs by MTT assay. The class given is functional, cell-based. The following applies: ECa-109, 24 h. The essentials: as §1
Series [12] has as its system Lewis lung carcinoma cell line. As to the kind of experiment: Antitumor activity against mouse LLC cells implanted in mouse assessed as tumor growth inhibition at 1.6 mg/kg, ip administered once per day for 7 consecutive days starting from 24 hrs post tumor inoculation and measured on day 21 post tumor inoculation relative to control. The class given is functional. The following applies: read-out: TGI. The essentials:
as §3

In series [13] the test system is Mus musculus. As to the kind of experiment: Nephrotoxicity in Kunming mouse at 5 to 500 mg/kg, ip after 14 days by macroscopic method. It counts as toxicity, organism-based. The following applies: in vivo, 336 h.
In series [14] the test system is Mus musculus. As to the kind of experiment: Neurotoxicity in Kunming mouse assessed as supination at 5 to 500 mg/kg, ip observed continuously for first 2 hrs, intermittently for next 24 hrs and occasionally thereafter for 14 days. The class given is toxicity, organism-based. Particulars: in vivo. The essentials: as §2
The subject of a further series is SK-OV-3. Nature of the series: Cytotoxicity against human SKOV3 cells assessed as cell growth inhibition after 24 hrs by MTT assay. It counts as functional, cell-based. Particulars: SK-OV-3, 24 h. A digest of the protocol: as §1
The subject of series [15] is Mus musculus. As to the kind of experiment: Cardiotoxicity in Kunming mouse at 5 to 500 mg/kg, ip after 14 days by macroscopic method. Particulars: in vivo, 336 h. It counts as toxicity, organism-based.
Series [16] in a line: Acute toxicity in ip dosed Kunming mouse observed continuously for first 2 hrs, intermittently for next 24 hrs and occasionally thereafter for 14 days. The class given is organism-based. The following applies: in vivo. The essentials: as §2
Series [17] deals with MCF7. As to the kind of experiment: Cytotoxicity against human MCF7 cells assessed as cell growth inhibition after 24 hrs by MTT assay. It counts as functional, cell-based. The following applies: MCF7, 24 h. The essentials:
as §1

Series [18] relates to Lewis lung carcinoma cell line. Nature of the series: Cytotoxicity against mouse LLC cells assessed as cell growth inhibition after 24 hrs by MTT assay. It counts as functional, cell-based. The essentials: as §1

Each structure is given as a SMILES string.

By IC50 is commonly meant the concentration that inhibits the measured activity by half. For `CCCCn1c2cnccc2c2ccc(OCCCCCCOc3ccc4c5ccnc(C)c5n(CCCC)c4c3)cc21`, the IC50 in the series with HT-29 [1] was 6.1 µM; in the series on HepG2 [2] it was 13 µM; in the series on MCF7 [3], greater than 100 µM.

Broadly, the LD50 is the dose at which mortality reaches 50%. The low end stands for greater toxicity, the high end for lower toxicity. Turning to `COc1ccc2c3ccnc(C)c3n(CCCCOc3ccc4c5ccnc(C)c5n(CCCc5ccccc5)c4c3)c2c1.Cl`, the Activity entry is recorded as “Toxic” in the series on Mus musculus [4]; “Non-Toxic” with Mus musculus [5]; “Toxic” with Mus musculus [8]; “Toxic” in the series with Mus musculus [10]; “Toxic” in the series with Mus musculus [11]; “Non-Toxic” with Mus musculus [13]. For the same compound, the values for the Activity entry in the series with Mus musculus [14] and in the series on Mus musculus [15] were “Toxic” and “Non-Toxic”, respectively. In addition, the IC50 in the series with HT-29 [6] stood at 21.6 µM; in [7], 4.7 µM; in the series on 769-P, 8.5 µM; in the series with HepG2 [9] it was 5.6 µM; in the series with A-375 it was 15.3 µM; in the series on ECa-109 cell line it was 18.4 µM. Further, the results for the half-maximal inhibitory concentration (IC50) (in the series on SK-OV-3; with MCF7 [17]; in series [18]) were 30 µM, 23.4 µM and 14.4 µM, respectively. Also, the results for the inhibition in vivo at 1.6 mg/kg (in the series on Sarcoma-180; in series [12]) were 49.9% and 38.2%, respectively. For the same compound, the median lethal dose (LD50) at 14 days in series [16] came out at 8 mg/kg.

Values taken from ChEMBL document CHEMBL4145545, “Synthesis and structure-activity relationships of asymmetric dimeric β-carboline derivatives as potential antitumor agents” (Eur J Med Chem, 2018).
